# Compounds with a hit are over-represented: about 0.79% of the library has one in this group of screens.
# PKA-R1A act = activators of PKA-R1A holoenzyme, primary screen, biochemical, fluorescence polarization, Cy5-IP20, bovine R1A, mouse PKAc; PKA-R1A dissociation; scaled: DMSO 0%, 113 µM cGMP 100%; cAMP-dependent protein kinase type I-alpha regulatory subunit (Bos taurus) + …; actives 0.083% (n = 340,000); activation, % at 11.4 µM;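 active = percent activation above the mean of all tested compounds plus 3 SD, cut at about 19% in these data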;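 note: higher means more PKAc released from R1A so a rise in polarization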
# Rin1 Abl inh = inhibitors of Rin1-Abl protein binding, primary screen, biochemical, TR-FRET | Tyrosine-protein kinase ABL1 (Homo sapiens) + Ras and Rab interactor 1 (Homo sapiens), … | inhibition, % at 7.35 µM | actives 0.4% (n = 360,000); in the data active = inhibition above about 5%, passing the limit was not always enough
# PKA-R2B activ = activators of PKA-R2B holoenzyme, primary screen, biochemical, fluorescence polarization, Cy5-IP20, human | cAMP-dependent protein kinase catalytic subunit beta (Homo sapiens) + cAMP-dependent … | actives 0.079% (n = 340,000) | activation, % at 11.4 µM | AID 504700, 2011 | PKA-R2B holoenzyme dissociation; R2B truncated from residue 108, S112A mutant; 0% DMSO only, 100% 113 µM cGMP;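 active = activation above a cutoff set at the mean over all compounds plus 3 SD, cut at about 18% in these data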;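 note: higher means more holoenzyme dissociation and a rise in polarization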
# Target sequence (P31323 whole entry, looked up, other chains not shown, the tested form may be a part): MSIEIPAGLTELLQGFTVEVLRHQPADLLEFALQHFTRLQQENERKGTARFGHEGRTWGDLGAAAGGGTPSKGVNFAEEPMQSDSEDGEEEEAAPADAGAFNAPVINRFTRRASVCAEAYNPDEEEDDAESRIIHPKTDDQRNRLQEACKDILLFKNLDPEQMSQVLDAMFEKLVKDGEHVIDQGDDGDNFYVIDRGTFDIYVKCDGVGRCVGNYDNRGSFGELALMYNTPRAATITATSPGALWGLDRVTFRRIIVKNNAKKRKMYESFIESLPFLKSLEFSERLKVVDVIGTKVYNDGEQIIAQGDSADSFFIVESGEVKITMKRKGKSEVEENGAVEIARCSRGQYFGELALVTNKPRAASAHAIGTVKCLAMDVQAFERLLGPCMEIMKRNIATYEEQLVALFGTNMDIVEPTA
# UCH37 DUB inh = inhibitors of human UCH37 deubiquitinase, primary screen, biochemical, Ub-AMC cleavage, fluorescence. Ubiquitin carboxyl-terminal hydrolase isozyme L5 (Homo sapiens), Q9Y5K5. inhibition, % (concentration not given with the values). purified proteasome/UCH37. AID 588478, 2011. actives 0.33% (n = 330,000);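 active = mean inhibition over replicate wells above about 20%, limit read from the data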;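 note: 0% = compound-free wells with enzyme and 100% = wells lacking proteasome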
# Target sequence (Q9Y5K5 whole entry, looked up): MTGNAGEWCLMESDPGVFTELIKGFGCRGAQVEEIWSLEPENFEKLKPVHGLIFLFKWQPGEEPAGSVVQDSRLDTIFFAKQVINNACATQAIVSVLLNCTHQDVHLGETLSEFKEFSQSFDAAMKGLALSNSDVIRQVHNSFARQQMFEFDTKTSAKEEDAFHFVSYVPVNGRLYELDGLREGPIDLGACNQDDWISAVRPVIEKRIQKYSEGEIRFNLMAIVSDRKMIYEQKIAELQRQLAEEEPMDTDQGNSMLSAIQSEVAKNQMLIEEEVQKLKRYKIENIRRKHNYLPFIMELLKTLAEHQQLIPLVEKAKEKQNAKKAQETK
#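 Signal – fluorescence, ex 355 nm, em 460 nm · System – Proteasome-bound UCH37 · Input – 0.15 nM proteasome as dispensed · Timing – 30 min preincubation with enzyme, 25 min cleavage at room temperature · Read-out basis – percent inhibition of cleavage signal versus uninhibited and no-proteasome wells · Medium – Tris-HCl pH 7.4 with ATP-MgCl2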
# Rin1-Abl confirm = Rin1-Abl binding inhibitor retest, confirmation, biochemical, TR-FRET; actives 49% (n = 1,300); inhibition, % at 7.35 µM; shares compounds with Rin1 Abl inh; AID 602124, 2011; purified proteins
# GFP quencher = GFP fluorescence inhibitors and quenchers, artefact control for Rin1-Abl interaction inhibitor project, biochemical; shares compounds with Rin1 Abl inh; inhibitors/quenchers counterscreen; inhibition, % at 6.75 µM; actives 8.5% (n = 1,300); AID 602125, 2011;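 note: ABL1-eGFP fusion protein alone without its partner RIN1-SBP; 0% = protein with vehicle and 100% = wells lacking protein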
# GFP quench DR = GFP fluorescence inhibitors and quenchers, dose response, artefact control for Rin1-Abl interaction inhibitor project, biochemical; AID 602182, 2012; IC50, µM; shares compounds with Rin1 Abl inh; 230 tested, under 10 active; GFP fluorescence interference/quenching counterscreen; call rule not given here;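 note: ABL1-eGFP fusion protein alone without its RIN1 binding partner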
# * marks the source's active call; other numbers are inactive results; nt = not tested or not shown. Cut-off read from the data, not from the text of the source, unless noted: active = inhibition above about 6.5%; inactive = the rest.
SMILES,PKA-R1A act,Rin1 Abl inh,PKA-R2B activ,UCH37 DUB inh,Rin1-Abl confirm,GFP quencher,others
O=C(Nc1cccc(Cl)c1)Nc1cccc(C(=O)O)c1,nt,5.9*,nt,5.3,-2.4,-0.4,
CCC(=O)Nc1ccc(-c2nnc(SCC(=O)Nc3nccs3)n2C)cc1,7.4,7.2*,4.0,2.3,5.5,0.6,
CC(=O)Nc1n[nH]c(-c2ccc(C)cc2)c1C,-10.2,-2.4,0.3,5.1,nt,nt,
COc1ccc(C(=O)Nc2ccccc2C(=O)Nc2ccccc2C(=O)O)cc1,-9.5,5.6*,-5.2,nt,4.7,0.0,
CCCCN(C(=O)CNC(=O)c1cccs1)C(C(=O)NC1CCCCC1)c1cccnc1 (stereo not given),-6.0,1.3,-0.2,1.1,nt,nt,
CN(C)CCNc1ncnc2c1sc1nc(N3CCCC3)c3c(c12)CC(C)(C)OC3,2.9,7.2*,-1.7,-1.8,10.2*,-1.5,
CCOC(=O)c1ccc(CC(=O)c2ccc(O)c(O)c2O)o1,-4.9,13.5*,-10.6,10.8,7.3*,16.1*,
CN(C)c1ccc(-c2[nH][nH]c(=O)c2NC(=O)c2ccc3ccccc3n2)cc1,nt,35.5*,nt,nt,10.1*,2.9,
COc1ccc(/C(O)=C2/C(=O)C(=O)N(CCCN3CCOCC3)C2c2ccc(Cl)cc2)cc1 (stereo not given),4.8,-4.0,1.0,nt,nt,nt,
O=C1Nc2ccccc2N=C(c2ccccc2)c2ccccc21,nt,5.9*,nt,2.2,2.0,-3.5,
COC(=O)c1ccc(N2CCN(S(=O)(=O)c3ccc(C)cc3)CC2)c([N+](=O)[O-])c1,-4.6,-1.0,-7.6,1.2,nt,nt,
CC(C)CN(C(=O)CSc1nnc2c(Cl)cc(C(F)(F)F)cn12)C1CCS(=O)(=O)C1 (stereo not given),-3.0,-2.1,-1.9,-4.1,nt,nt,
O=C(Cc1c[nH]c2ccccc12)NN=Cc1ccc(F)cc1,nt,nt,nt,0.5,nt,nt,
Cc1ccc(S(=O)(=O)N2C[C@H]3[C@H]4C(=O)N(c5ccccc5)C(=O)[C@H]4CC(=O)[C@H]3[C@@H]2c2cccc3ccccc23)cc1,nt,48.0*,nt,nt,-0.7,-2.2,
CCCS(=O)(=O)N1CCN(Cc2ccccc2[N+](=O)[O-])CC1,-9.7,9.5*,-10.9,0.4,-0.1,0.1,
CCCCCCCC[n+]1cccc(C(=O)N(CC)CC)c1,7.0,4.2,0.5,0.8,nt,nt,
CCOC(=O)c1ccc2ncc(C(=O)OCC)c(NCCN(C)C)c2c1,7.6,7.9*,1.0,-7.5,-0.9,1.3,
CC(=O)Nc1ccc(SCC(=O)Nc2sccc2C#N)cc1,-2.7,2.6,5.0,5.0,nt,nt,
C[C@H](NC(=O)c1ncn2c1c(=O)[nH]c1ccc(Br)cc12)c1ccccc1,0.3,7.9*,-2.3,nt,-22.4,-0.1,
Cc1ccc(N2C(=O)NC(NC(=O)C(C)(C)C)(C(F)(F)F)C2=O)cc1C (stereo not given),2.4,-0.9,-3.6,3.0,nt,nt,
Cn1c(SCC(=O)Nc2ccccc2Cl)nnc1C1CC1,3.6,4.2,-4.3,0.6,nt,nt,
COc1ccc(CCCc2nnc(SCC(=O)Nc3nccs3)n2C)cc1C,-10.1,8.4*,-2.1,0.6,4.8,2.8,
Cc1cc2nc3ccc(N(C)C)cc3nc2cc1N,3.2,15.0*,-5.1,nt,-11.6,33.8*,
O=C(c1ccccc1)N(CCN1CCOCC1)C1(C(=O)Nc2ccccc2)CCCCC1,-9.7,8.5*,-3.4,2.1,-0.6,-0.1,
O=c1cc(-c2ccccc2)oc2cc(O)ccc12,-5.6,63.9*,-15.3,nt,-0.5,0.1,
SMILES,PKA-R1A act,Rin1 Abl inh,PKA-R2B activ,UCH37 DUB inh,Rin1-Abl confirm,GFP quencher,others
c1ccc2c(-c3csc(-c4ccncc4)n3)c[nH]c2c1,-11.2,-4.2,-4.6,-5.9,nt,nt,
CC(C)NC(=O)N(C)C[C@H]1Oc2c(NC(=O)Nc3ccc4c(c3)OCO4)cccc2C(=O)N([C@H](C)CO)C[C@@H]1C,-2.8,-1.4,-3.5,1.8,nt,nt,
COc1ccc(-c2cc3nc(C)c(CCC(=O)NCc4ccco4)c(C)n3n2)c(OC)c1,4.3,0.3,-6.8,-43.3,nt,nt,
Cc1nc2ccccc2c(=O)n1/N=C/c1ccc(O)c(O)c1O,0.7,27.4*,-9.8,nt,15.3*,22.9*,
CC(NC(=O)c1ccc(F)cc1F)C1CC2CCC1C2 (stereo not given),5.6,8.1*,1.2,3.8,-1.3,0.4,
O=C(O)C1CCCCC1C(=O)Nc1cccc2ccccc12 (stereo not given),-6.2,-4.1,0.0,-0.7,nt,nt,
CCOC(=O)C1=C(C)Nc2nnnn2C1c1ccc(OC)c(Br)c1 (stereo not given),-1.3,10.7*,-6.7,-0.3,-0.8,-0.9,
CC(C)N1C(=O)c2ccc(C(=O)O)cc2C1=O,0.3,3.3,-10.2,2.6,nt,nt,
O=C(Nc1ccc(N2CCOCC2)cc1)c1cccc2c(Br)cccc12,-8.3,-2.0,-8.4,-8.3,nt,nt,
CC1C(=O)N(Cc2cn(CCC3OCCO3)nn2)CCS(=O)(=O)N1Cc1ccc(-c2ccncc2)cc1 (stereo not given),1.6,1.5,-6.5,nt,nt,nt,
C#CCOCCOCCOCCNc1nc(N2CCN(C(=O)[C@H](CCC(=O)O)n3cc(CN)nn3)CC2)nc(N2CCN(C(=O)[C@H](CCC(=O)O)n3cc([C@@H](N)[C@H](C)CC)nn3)CC2)n1,-13.7,-0.2,1.6,0.0,nt,nt,
COc1ccc(N2CCN(C(=O)CCNC(=O)c3ccc(C(C)(C)C)cc3)CC2)cc1,4.4,1.0,-9.1,2.5,nt,nt,
O=C1[C@@H](Oc2ccccc2)[C@@H](c2ccccc2)N1c1cccnc1,-0.3,12.8*,6.0,0.9,10.2*,-1.0,
CN(Cc1ccccc1)C(=O)c1nc2ccccn2c1CN1CCc2sccc2C1,2.9,9.8*,2.0,-8.0,-1.9,-0.9,
NCC12CC3CC(C1)CC(CN)(C3)C2,-8.2,0.1,-1.8,5.2,nt,nt,
Cc1[nH]n(-c2ccccc2)c(=O)c1C(c1cccc([N+](=O)[O-])c1O)c1c(C)[nH]n(-c2ccccc2)c1=O,-5.3,-0.2,4.5,2.9,nt,nt,
CC1(Cc2ccc(OC(F)(F)F)cc2)C(=O)Nc2ccc(OC(F)(F)F)cc21 (stereo not given),nt,7.4*,nt,nt,-1.7,-1.2,
COC(=O)/C=C1/N/C(=N\c2nc(C)cc(C)n2)N(c2cccc(C)c2)C1=O,-18.3,-0.9,0.2,nt,nt,nt,
CN(Cc1ccccc1)C(=O)c1nc[nH]c1C(=O)N(C)Cc1ccccc1,11.2,-2.4,-1.7,6.1,nt,nt,
CC(C)CNc1ncnc2c1sc1nc(N3CCOCC3)c3c(c12)CC(C)(C)OC3,-18.1,-1.1,5.3,-2.3,nt,nt,

# From PubChem BioAssay
